A word on the inhibition: it is the change of the read-out against control, counted positive when it falls. As a reminder, the IC50 is the point on the concentration scale where inhibition reaches its midpoint.

The values that follow come from ChEMBL document CHEMBL4765248, “Design, synthesis, biological evaluation and molecular docking study of novel thieno[3,2-d]pyrimidine derivatives as potent FAK inhibitors” (Eur J Med Chem, 2020).

The subject of data set [1] is A549. The data set can be described thus: Antiproliferative activity against human A549 cells assessed as cell viability at 2.5 uM measured after 48 hrs by MTT assay (reference value: 100%). Type of data set: functional. Conditions: read-out: Activity. In general terms: Tetrazolium assays rely on reduction of a dye to a coloured formazan, in cell work by metabolically active cells.

Data set [2] concerns MDA-MB-231. As to the kind of experiment: Antiproliferative activity against human MDA-MB-231 cells assessed as cell viability at 0.1 uM measured after 24 hrs by MTT assay (reference value: 100%). Type of data set: functional. Conditions: read-out: Activity.
The target of data set [3] is Homeodomain-interacting protein kinase 3 (Homo sapiens) (UniProt Q9H422). The data set can be described thus: Inhibition of His-tagged human HIPK3 catalytic domain expressed in baculovirus expression system at 1 uM by Selectscreen kinase assay. The essentials: (§1)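 Single-point screen at 1 μM final against a panel of 25 kinases using a commercial profiling service; mean of three independent experiments each run in triplicate.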
Chain of Homeodomain-interacting protein kinase 3 (Homo sapiens) (Q9H422 whole entry, looked up, the tested form may be a part): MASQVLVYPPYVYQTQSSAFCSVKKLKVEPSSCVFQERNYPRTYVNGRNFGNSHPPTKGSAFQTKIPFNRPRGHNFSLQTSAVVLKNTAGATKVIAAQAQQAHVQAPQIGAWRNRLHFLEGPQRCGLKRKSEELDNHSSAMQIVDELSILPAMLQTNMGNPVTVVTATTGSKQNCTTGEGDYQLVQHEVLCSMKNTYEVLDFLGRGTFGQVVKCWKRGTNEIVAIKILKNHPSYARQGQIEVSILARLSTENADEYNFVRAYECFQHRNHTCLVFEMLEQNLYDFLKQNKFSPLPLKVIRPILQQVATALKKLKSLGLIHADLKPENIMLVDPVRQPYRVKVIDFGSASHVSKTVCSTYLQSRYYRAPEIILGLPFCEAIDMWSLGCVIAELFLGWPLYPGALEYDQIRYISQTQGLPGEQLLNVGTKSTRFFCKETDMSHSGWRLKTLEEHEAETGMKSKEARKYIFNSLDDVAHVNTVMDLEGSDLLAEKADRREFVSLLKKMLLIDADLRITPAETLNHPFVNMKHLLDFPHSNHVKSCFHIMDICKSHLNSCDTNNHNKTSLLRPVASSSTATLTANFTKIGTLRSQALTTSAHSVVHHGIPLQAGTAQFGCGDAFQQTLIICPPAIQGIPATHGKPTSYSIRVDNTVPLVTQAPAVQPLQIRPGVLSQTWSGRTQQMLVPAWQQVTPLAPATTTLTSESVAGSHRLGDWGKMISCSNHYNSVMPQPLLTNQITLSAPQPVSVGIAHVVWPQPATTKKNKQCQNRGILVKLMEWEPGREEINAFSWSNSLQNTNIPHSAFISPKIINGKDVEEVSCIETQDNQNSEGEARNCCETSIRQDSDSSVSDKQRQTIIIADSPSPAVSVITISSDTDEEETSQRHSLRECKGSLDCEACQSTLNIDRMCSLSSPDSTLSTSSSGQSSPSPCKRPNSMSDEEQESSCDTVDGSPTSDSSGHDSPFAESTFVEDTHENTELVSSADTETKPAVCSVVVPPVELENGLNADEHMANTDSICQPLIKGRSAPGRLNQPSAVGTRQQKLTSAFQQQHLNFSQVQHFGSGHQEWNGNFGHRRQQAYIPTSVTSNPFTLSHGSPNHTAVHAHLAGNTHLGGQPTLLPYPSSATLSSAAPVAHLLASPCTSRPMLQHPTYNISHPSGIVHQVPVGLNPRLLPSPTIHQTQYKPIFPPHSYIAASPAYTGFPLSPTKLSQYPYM

Data set [4] concerns MDA-MB-231. As to the kind of experiment: Induction of apoptosis in human MDA-MB-231 cells assessed as late apoptotic cells at 0.4 uM incubated for 48 hrs by Annexin V-FITC/PI staining based flow cytometric analysis (reference value: 1.49%). The data set is classed as functional. Background: In flow cytometry, cells or beads pass a laser one at a time.
A short description of data set [5]: Metabolic stability in rat liver microsomes assessed as parent compound remaining at 1 uM measured after 60 mins in absence of NADPH by LC-MS/MS analysis. Type of data set: ADME, Microsome. Conditions: read-out: Stabilty. The essentials: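 Rat liver microsomes (0.5 mg/mL) were incubated at 37 °C with 1 μM compound in pH 7.4 potassium phosphate/MgCl2 buffer for 1 h, with buffer in place of the NADPH regeneration system. After acetonitrile precipitation, percent parent remaining was measured by LC-MS/MS.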

In data set [6] the target is Inhibitor of nuclear factor kappa-B kinase subunit epsilon (Homo sapiens) (UniProt Q14164). As to the kind of experiment: Inhibition of GST-tagged full length human IKK epsilon expressed in baculovirus expression system at 1 uM by Selectscreen kinase assay. The essentials: as §1
Chain of Inhibitor of nuclear factor kappa-B kinase subunit epsilon (Homo sapiens) (Q14164 whole entry): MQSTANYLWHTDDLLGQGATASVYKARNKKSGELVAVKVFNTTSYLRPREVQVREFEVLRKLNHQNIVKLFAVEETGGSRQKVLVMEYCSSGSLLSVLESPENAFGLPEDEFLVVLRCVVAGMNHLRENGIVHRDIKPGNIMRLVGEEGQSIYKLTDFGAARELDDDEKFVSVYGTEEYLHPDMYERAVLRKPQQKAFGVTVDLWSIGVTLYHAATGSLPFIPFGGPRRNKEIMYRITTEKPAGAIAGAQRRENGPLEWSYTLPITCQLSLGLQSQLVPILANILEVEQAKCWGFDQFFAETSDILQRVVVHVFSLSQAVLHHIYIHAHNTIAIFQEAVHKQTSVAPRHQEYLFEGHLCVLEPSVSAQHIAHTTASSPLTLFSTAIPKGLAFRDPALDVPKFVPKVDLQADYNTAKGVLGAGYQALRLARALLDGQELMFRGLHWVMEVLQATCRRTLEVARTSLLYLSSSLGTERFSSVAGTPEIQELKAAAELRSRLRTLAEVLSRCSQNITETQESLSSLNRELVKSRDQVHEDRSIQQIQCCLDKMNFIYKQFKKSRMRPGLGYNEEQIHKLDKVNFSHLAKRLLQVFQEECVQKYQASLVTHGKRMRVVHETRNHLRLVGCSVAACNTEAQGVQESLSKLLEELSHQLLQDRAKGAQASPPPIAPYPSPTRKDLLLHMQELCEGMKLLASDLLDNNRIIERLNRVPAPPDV
Data set [7] has as its system MDA-MB-231. As to the kind of experiment: Induction of apoptosis in human MDA-MB-231 cells assessed as early apoptotic cells at 0.1 uM incubated for 48 hrs by Annexin V-FITC/PI staining based flow cytometric analysis (reference value: 1.58%). Type of data set: functional.
Data set [8] relates to MDA-MB-231. As to the kind of experiment: Induction of apoptosis in human MDA-MB-231 cells assessed as early apoptotic cells at 0.2 uM incubated for 48 hrs by Annexin V-FITC/PI staining based flow cytometric analysis (reference value: 1.58%). The data set is classed as functional.
Data set [9] concerns the target MAP kinase-interacting serine/threonine-protein kinase 1 (Homo sapiens) (UniProt Q9BUB5). The data set can be described thus: Inhibition of GST-tagged full length human MKNK1 expressed in insect expression system at 1 uM by Selectscreen kinase assay. The essentials: as §1
Data set [10] addresses Serine/threonine-protein kinase B-raf (Homo sapiens) (UniProt P15056). As to the kind of experiment: Inhibition of GST-tagged human full length BRAF expressed in baculovirus expression system at 1 uM by Selectscreen kinase assay. The essentials:
as §1

Data set [11] relates to MDA-MB-231. The data set can be described thus: Inhibition of cell migration in human MDA-MB-231 cells at 0.15 to 0.6 uM by wound healing assay. As to conditions: dose 0.15-0.6 µM, time 24-48 hrs, TDE = time-dependent effect. The data set is classed as functional, cell-based. The essentials:
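MDA-MB-231 cells (2×10^6/well) were grown to confluence and the monolayer was scratched with a pipette tip. Cells were washed with PBS, kept in serum-free medium and treated with DMSO or compound at 0.15, 0.3 or 0.6 μM for 48 h. Wound closure was photographed by inverted microscope at 24 and 48 h.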

The target of data set [12] is Serine/threonine-protein kinase Chk1 (Homo sapiens) (UniProt O14757). As to the kind of experiment: Inhibition of His-tagged full length human CHK1 expressed in baculovirus expression system at 1 uM by Selectscreen kinase assay. The essentials: as §1
Chain of Serine/threonine-protein kinase Chk1 (Homo sapiens) (O14757 whole entry): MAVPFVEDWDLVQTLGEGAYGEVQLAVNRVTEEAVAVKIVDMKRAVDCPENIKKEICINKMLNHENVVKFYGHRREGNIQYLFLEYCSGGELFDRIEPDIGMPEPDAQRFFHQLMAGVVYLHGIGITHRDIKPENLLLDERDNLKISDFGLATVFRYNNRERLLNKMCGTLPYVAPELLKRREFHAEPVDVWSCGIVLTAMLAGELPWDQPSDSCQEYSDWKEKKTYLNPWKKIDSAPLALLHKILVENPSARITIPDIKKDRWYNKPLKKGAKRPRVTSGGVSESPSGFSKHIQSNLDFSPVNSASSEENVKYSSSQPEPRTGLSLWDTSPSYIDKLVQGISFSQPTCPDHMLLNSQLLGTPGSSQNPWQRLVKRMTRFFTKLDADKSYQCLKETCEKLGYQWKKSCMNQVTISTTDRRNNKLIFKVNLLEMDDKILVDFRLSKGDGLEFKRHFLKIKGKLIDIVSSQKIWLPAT
In data set [13] the test system is MDA-MB-231. The data set can be described thus: Antiproliferative activity against human MDA-MB-231 cells assessed as cell viability at 0.5 uM measured after 48 hrs by MTT assay (reference value: 100%). Type of data set: functional. Conditions: read-out: Activity.
Data set [14] concerns the target Cyclin-dependent kinase 2 (Homo sapiens) (UniProt P24941). As to the kind of experiment: Inhibition of human CDK2 at 1 uM by Selectscreen kinase assay. The essentials: as §1
The subject of data set [15] is A549. The data set can be described thus: Antiproliferative activity against human A549 cells assessed as cell viability at 0.5 uM measured after 48 hrs by MTT assay (reference value: 100%). The data set is classed as functional. Conditions: read-out: Activity.
Data set [16] has as its system MDA-MB-231. As to the kind of experiment: Antiproliferative activity against human MDA-MB-231 cells assessed as reduction in cell viability at 0.1 to 2.5 uM by MTT assay. The data set is classed as functional, cell-based. As to conditions: dose 0.1-2.5 µM, time 24-72 hrs, TDE = time-dependent effect.
The test system of data set [17] is MDA-MB-231. The data set can be described thus: Antiproliferative activity against human MDA-MB-231 cells assessed as inhibition of cell growth measured after 72 hrs by MTT assay. As to conditions: MDA-MB-231, 72 h. Type of data set: functional, cell-based. The essentials: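 Cells were seeded at 4000–5000/well and held 24 h at 37 °C in 5% CO2. Compounds were added at the indicated final concentrations and incubated 72 h. MTT was added (5 mg/mL in PBS, stated as final) for 4 h at 37 °C. Formazan was dissolved in DMSO and absorbance read at 490 nm. The 50% growth-inhibitory concentration is the mean of three independent experiments ± SE.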

Data set [18] concerns the target Rho-associated protein kinase 1 (Homo sapiens) (UniProt Q13464). The data set can be described thus: Inhibition of GST-tagged recombinant human ROCK1 catalytic domain (1-535) expressed in baculovirus expression system at 1 uM by Selectscreen kinase assay. The essentials:
as §1

The subject of data set [19] is MDA-MB-231. The data set can be described thus: Induction of cell cycle arrest in human MDA-MB-231 cells assessed as accumulation of cells at S phase at 0.1 uM measured after 48 hrs by PI staining based flow cytometry method (reference value: 39.17%). Type of data set: functional.
Data set [20] has as its system A549. The data set can be described thus: Antiproliferative activity against human A549 cells assessed as cell viability at 0.1 uM measured after 72 hrs by MTT assay (reference value: 100%). The data set is classed as functional. As to conditions: read-out: Activity.
Data set [21] concerns MDA-MB-231. As to the kind of experiment: Antiproliferative activity against human MDA-MB-231 cells assessed as cell viability at 0.1 uM measured after 48 hrs by MTT assay (reference value: 100%). As to conditions: read-out: Activity. Type of data set: functional.
Data set [22] deals with Serine/threonine-protein kinase pim-1 (Homo sapiens) (UniProt P11309). As to the kind of experiment: Inhibition of His-tagged full length recombinant human PIM1 expressed in baculovirus expression system at 1 uM by Selectscreen kinase assay. The essentials: as §1
Chain of Serine/threonine-protein kinase pim-1 (Homo sapiens) (P11309 whole entry, looked up): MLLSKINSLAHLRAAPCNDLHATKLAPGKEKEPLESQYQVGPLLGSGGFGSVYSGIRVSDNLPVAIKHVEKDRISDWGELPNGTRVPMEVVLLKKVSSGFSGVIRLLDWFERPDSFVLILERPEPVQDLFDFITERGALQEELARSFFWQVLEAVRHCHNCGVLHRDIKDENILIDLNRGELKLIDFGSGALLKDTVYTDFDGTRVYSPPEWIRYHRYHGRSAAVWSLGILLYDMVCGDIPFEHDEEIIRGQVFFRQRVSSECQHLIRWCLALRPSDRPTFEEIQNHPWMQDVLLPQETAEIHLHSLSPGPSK
For data set [23], the system named is MDA-MB-231. As to the kind of experiment: Induction of apoptosis in human MDA-MB-231 cells assessed as necrotic cells at 0.4 uM incubated for 48 hrs by Annexin V-FITC/PI staining based flow cytometric analysis (reference value: 1.08%). Type of data set: functional.
Data set [24] has as its target Dual specificity mitogen-activated protein kinase kinase 1 (Homo sapiens) (UniProt Q02750). As to the kind of experiment: Inhibition of His-tagged full length human MEK1 expressed in baculovirus expression system at 1 uM by Selectscreen kinase assay. The essentials:
as §1

Chain of Serine/threonine-protein kinase B-raf (Homo sapiens) (P15056 whole entry): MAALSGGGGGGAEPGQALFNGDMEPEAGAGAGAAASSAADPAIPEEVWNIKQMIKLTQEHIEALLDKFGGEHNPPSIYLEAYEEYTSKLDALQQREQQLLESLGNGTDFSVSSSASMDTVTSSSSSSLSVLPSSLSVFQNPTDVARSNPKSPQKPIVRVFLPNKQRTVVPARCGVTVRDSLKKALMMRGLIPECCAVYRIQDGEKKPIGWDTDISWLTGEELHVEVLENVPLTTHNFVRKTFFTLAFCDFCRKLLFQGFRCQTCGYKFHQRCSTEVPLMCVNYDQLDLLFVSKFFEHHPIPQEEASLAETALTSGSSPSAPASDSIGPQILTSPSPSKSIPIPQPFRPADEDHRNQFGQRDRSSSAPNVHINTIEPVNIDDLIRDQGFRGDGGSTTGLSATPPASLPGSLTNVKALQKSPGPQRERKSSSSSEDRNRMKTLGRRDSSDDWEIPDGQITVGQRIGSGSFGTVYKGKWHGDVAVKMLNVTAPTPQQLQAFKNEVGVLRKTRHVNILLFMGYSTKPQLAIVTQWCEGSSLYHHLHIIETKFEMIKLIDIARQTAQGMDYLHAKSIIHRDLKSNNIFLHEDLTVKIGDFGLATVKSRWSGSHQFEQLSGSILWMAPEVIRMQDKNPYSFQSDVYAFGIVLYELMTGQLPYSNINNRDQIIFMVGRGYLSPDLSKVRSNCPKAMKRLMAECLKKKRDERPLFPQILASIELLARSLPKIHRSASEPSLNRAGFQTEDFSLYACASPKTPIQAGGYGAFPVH
Chain of Dual specificity mitogen-activated protein kinase kinase 1 (Homo sapiens) (Q02750 whole entry): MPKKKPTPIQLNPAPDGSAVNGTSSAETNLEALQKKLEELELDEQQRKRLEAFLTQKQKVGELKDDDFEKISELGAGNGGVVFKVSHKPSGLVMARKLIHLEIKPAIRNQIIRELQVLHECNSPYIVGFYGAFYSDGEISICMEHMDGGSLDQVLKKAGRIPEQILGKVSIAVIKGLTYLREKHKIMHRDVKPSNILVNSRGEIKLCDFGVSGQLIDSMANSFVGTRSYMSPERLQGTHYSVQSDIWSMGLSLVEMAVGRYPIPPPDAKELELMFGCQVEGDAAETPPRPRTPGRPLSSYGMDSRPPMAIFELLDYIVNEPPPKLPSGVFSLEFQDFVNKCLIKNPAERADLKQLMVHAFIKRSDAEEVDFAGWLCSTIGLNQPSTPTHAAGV
Chain of MAP kinase-interacting serine/threonine-protein kinase 1 (Homo sapiens) (Q9BUB5 whole entry, looked up): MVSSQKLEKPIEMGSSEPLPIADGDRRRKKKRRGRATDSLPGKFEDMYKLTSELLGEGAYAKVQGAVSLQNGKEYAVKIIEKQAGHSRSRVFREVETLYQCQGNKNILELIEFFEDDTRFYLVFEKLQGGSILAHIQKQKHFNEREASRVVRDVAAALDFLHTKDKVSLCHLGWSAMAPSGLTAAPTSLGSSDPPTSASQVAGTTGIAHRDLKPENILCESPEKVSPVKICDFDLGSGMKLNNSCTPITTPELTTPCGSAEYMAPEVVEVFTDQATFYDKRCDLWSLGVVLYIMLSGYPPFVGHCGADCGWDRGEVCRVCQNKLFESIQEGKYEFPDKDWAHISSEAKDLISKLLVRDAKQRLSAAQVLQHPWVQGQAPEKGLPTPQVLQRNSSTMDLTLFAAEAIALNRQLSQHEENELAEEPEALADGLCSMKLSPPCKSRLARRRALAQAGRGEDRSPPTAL

In the case of `COc1ccccc1-c1csc2cnc(Nc3ccc(C(=O)NC4CCNCC4)c(F)c3)nc12`, the viability at 2.5 µM in the data set with A549 [1] came out at 31%. Also, the viability at 0.1 µM is 97.6% in the data set on MDA-MB-231 [2], 66.9% in the data set on A549 [20] and 74.1% in the data set on MDA-MB-231 [21]. The inhibition was 72% in data set [3]; 66% in [6]; 13% in data set [9]; 51% in data set [10]; “Tde” in the data set with MDA-MB-231 [11]; 38% in [12]. Moreover, the inhibition was found to be 97% in data set [14], 33% in data set [18], 3% in data set [22] and 27% in [24]. In addition, the Activity with MDA-MB-231 [4] was 26.21%; with MDA-MB-231 [7], 7.21%; in the data set with MDA-MB-231 [8] it was 9.78%; with MDA-MB-231 [16], “Tde”; with MDA-MB-231 [19] it was 41.96%; in the data set on MDA-MB-231 [23] it was 4.4%. For the same compound, the remaining at 1 h, 1 µM in data set [5] stood at 92.1%. In addition, the viability at 0.5 µM was determined as 40.7% in the data set on MDA-MB-231 [13] and 47.4% with A549 [15]. For the same compound, the IC50 in the data set on MDA-MB-231 [17] came out at 190 nM.
